ChEMBL document CHEMBL3272204, “Products from furans. 1. Sunthesis and anticoccidial and antimicrobial activity of 5-amino-5,6-dihydro-6-methoxy-2-methyl-2-(4'-biphenylyl)-2H-pyran-3(4H)-ones and related compounds” (1976)
In brackets after ≈: the same amount, converted by molar mass. Activity calls are given as the source filed them. The rule behind the calls is not given here.

Assays:
[1] = (§1) Antibacterial activity against Salmonella pullorum assessed as growth inhibition after 24 hrs; type: functional, Salmonella enterica subsp. enterica serovar Pullorum
Procedure, shortened: (§2)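 Twofold serial dilutions in nutrient broth. The minimum concentration inhibiting visible growth was read after 24 hr incubation at 37°.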

Staphylococcus [2] = test: Antibacterial activity against penicillin-sensitive Staphylococcus pyogenes assessed as growth inhibition after 24 hrs; type: functional
Procedure, shortened: (§3)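 Halving (twofold) serial dilutions of compound in nutrient broth, in vitro. Incubated 24 hr at 37°. Value reported is the lowest concentration that inhibited growth.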

Eimeria tenella [3] = test: Anticoccidal activity against Eimeria tenella assessed as improved weight gain and mortality in chicken relative to noninfected control; type: functional, organism-based
Procedure, shortened: (§4)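 Chickens with experimental coccidiosis received compound orally in the diet at 0.05%, starting 1 day before infection. Efficacy was judged 6 days later from survival and weight gain.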

[4] = Antifungal activity against Trichophyton granulosum assessed as growth inhibition after 10 days at 28 degC; type: functional; conditions: Trichophyton mentagrophytes var. granulosum
Procedure, shortened: (§5)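 Twofold serial dilutions in Sabouraud broth. The minimum inhibitory concentration was read after 10 days at 28°.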

Pseudomonas aeruginosa = test: Antibacterial activity against Pseudomonas aeruginosa assessed as growth inhibition after 24 hrs; type: functional; procedure, shortened: as §2
Escherichia coli = test: Antibacterial activity against Escherichia coli 198 assessed as growth inhibition after 24 hrs; type: functional; procedure, shortened: as §2
Eimeria acervulina [5] = test: Anticoccidal activity against Eimeria acervulina assessed as improved weight gain and mortality in chicken relative to noninfected control; type: functional, organism-based; procedure, shortened: as §4
Nannizzia gypsea = test: Antifungal activity against Microsporum gypseum assessed as growth inhibition after 10 days at 28 degC; type: functional; procedure, shortened: as §5
Candida albicans = test: Antifungal activity against Candida albicans assessed as growth inhibition after 5 days at 37 degC; type: functional
Procedure, shortened: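 Twofold serial dilutions in Sabouraud broth. The minimum inhibitory concentration was read after 5 days at 37°.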

Klebsiella pneumoniae = test: Antibacterial activity against Klebsiella pneumoniae assessed as growth inhibition after 24 hrs; type: functional; procedure, shortened: as §2
Klebsiella aerogenes = test: Antibacterial activity against Aerobacter aerogenes assessed as growth inhibition after 24 hrs; type: functional; procedure, shortened: as §2
Staphylococcus [6] = test: Antibacterial activity against penicillin-resistant Staphylococcus pyogenes assessed as growth inhibition after 24 hrs; type: functional; procedure, shortened: as §3
Serratia marcescens = test: Antibacterial activity against Serratia marcescens assessed as growth inhibition after 24 hrs; type: functional; procedure, shortened: as §2
Enterococcus faecalis = test: Antibacterial activity against Streptococcus faecalis assessed as growth inhibition after 24 hrs; type: functional; procedure, shortened: as §2
Proteus vulgaris = test: Antibacterial activity against Proteus vulgaris assessed as growth inhibition after 24 hrs; type: functional; procedure, shortened: as §2
Eimeria acervulina [7] = test: Anticoccidal activity against Eimeria acervulina assessed as improved weight gain in chicken; type: functional, organism-based; procedure, shortened: as §4
Eimeria tenella [8] = test: Anticoccidal activity against Eimeria tenella assessed as improved weight gain in chicken at 0.002%, po; type: functional, organism-based
Eimeria tenella [9] = test: Anticoccidal activity against Eimeria tenella assessed as improved weight gain in chicken at 0.05%, po; type: functional, organism-based; procedure, shortened: as §4
[10] = test system: Salmonella enterica subsp. enterica serovar Pullorum; test: as §1; type: functional; procedure, shortened: as §2
[11] = Salmonella enterica, 24 h, read-out: MIC
[12] = Staphylococcus, 24 h, read-out: MIC
[13] = Pseudomonas aeruginosa, 24 h, read-out: MIC
[14] = Escherichia coli, 198, 24 h, read-out: MIC
[15] = Klebsiella pneumoniae, 24 h, read-out: MIC
[16] = Klebsiella aerogenes, 24 h, read-out: MIC
[17] = Serratia marcescens, 24 h, read-out: MIC
[18] = Enterococcus faecalis, 24 h, read-out: MIC
[19] = Proteus vulgaris, 24 h, read-out: MIC

| SMILES | Activity (Eimeria tenella [3]) | MIC [4] | Activity (Eimeria acervulina [5]) | MIC (Staphylococcus [2]) | MIC (Pseudomonas aeruginosa) | MIC (Escherichia coli) | MIC (Nannizzia gypsea) | MIC (Candida albicans) | MIC (Klebsiella pneumoniae) | MIC (Klebsiella aerogenes) | MIC (Staphylococcus [6]) | MIC (Serratia marcescens) | MIC (Enterococcus faecalis) | MIC (Proteus vulgaris) | other results |
| --- | --- | --- | --- | --- | --- | --- | --- | --- | --- | --- | --- | --- | --- | --- | --- |
| CN(C)C(=O)OC1C=CC(=O)C(C)(c2ccc(-c3ccccc3)cc2)O1 (centres undefined) | Active | 6.2 µg/mL (≈ 17.6 µM) | Active | – | – | – | – | – | – | – | – | – | – | – | MIC [1, 11]: 6.2 µg/mL (≈ 17.6 µM); MIC (Staphylococcus [2]; [12]): 6.2 µg/mL (≈ 17.6 µM); MIC (Pseudomonas aeruginosa; [13]): 6.2 µg/mL (≈ 17.6 µM); MIC (Escherichia coli; [14]): 6.2 µg/mL (≈ 17.6 µM); MIC (Nannizzia gypsea; Nannizzia gypsea, 240 h, read-out: MIC): 8 µg/mL (≈ 22.8 µM); MIC (Candida albicans; Candida albicans, 120 h, read-out: MIC): 50 µg/mL (≈ 142 µM); MIC (Klebsiella pneumoniae; [15]): 6.2 µg/mL (≈ 17.6 µM); MIC (Klebsiella aerogenes; [16]): 6.2 µg/mL (≈ 17.6 µM); MIC (Staphylococcus [6]; [12]): 6.2 µg/mL (≈ 17.6 µM); MIC (Serratia marcescens; [17]): 6.2 µg/mL (≈ 17.6 µM); MIC (Enterococcus faecalis; [18]): 6.2 µg/mL (≈ 17.6 µM); MIC (Proteus vulgaris; [19]): 6.2 µg/mL (≈ 17.6 µM) |
| COC1C=CC(=O)C(C)(c2ccc(-c3ccccc3)cc2)O1 (stereo in doubt; 1a) | Active | 1 µg/mL (≈ 3.4 µM) | – | – | – | – | – | – | – | – | – | – | – | – | – |
| COC1C=CC(=O)C(C)(c2ccc(-c3ccccc3)cc2)O1 (single isomer, unassigned; isomer 1) [listing 1 of 2 here] | – | – | – | 6.2 µg/mL (≈ 21.1 µM) | 6.2 µg/mL (≈ 21.1 µM) | 6.2 µg/mL (≈ 21.1 µM) | 2 µg/mL (≈ 6.79 µM) | 16 µg/mL (≈ 54.4 µM) | 6.2 µg/mL (≈ 21.1 µM) | 6.2 µg/mL (≈ 21.1 µM) | 6.2 µg/mL (≈ 21.1 µM) | 6.2 µg/mL (≈ 21.1 µM) | 6.2 µg/mL (≈ 21.1 µM) | 6.2 µg/mL (≈ 21.1 µM) | MIC [1]: 6.2 µg/mL (≈ 21.1 µM) |
| CNC1CC(=O)C(C)(c2ccc(-c3ccccc3)cc2)OC1OC (centres undefined) | Active | – | – | – | – | – | – | – | – | – | – | – | – | – | MIC [1, 11]: 0.8 µg/mL (≈ 2.46 µM); MIC (Staphylococcus [2]; [12]): 0.8 µg/mL (≈ 2.46 µM); MIC (Pseudomonas aeruginosa; [13]): 0.8 µg/mL (≈ 2.46 µM); Activity (Eimeria acervulina [7]): inactive; MIC (Escherichia coli; [14]): 0.8 µg/mL (≈ 2.46 µM); MIC (Klebsiella pneumoniae; [15]): 0.8 µg/mL (≈ 2.46 µM); MIC (Klebsiella aerogenes; [16]): 0.8 µg/mL (≈ 2.46 µM); MIC (Staphylococcus [6]; [12]): 0.8 µg/mL (≈ 2.46 µM); MIC (Serratia marcescens; [17]): 0.8 µg/mL (≈ 2.46 µM); MIC (Enterococcus faecalis; [18]): 0.8 µg/mL (≈ 2.46 µM); MIC (Proteus vulgaris; [19]): 0.8 µg/mL (≈ 2.46 µM) |
| CCCCc1cc2c(=O)c(C(=O)OC)c[nH]c2cc1OCc1ccccc1 | – | – | – | – | – | – | – | – | – | – | – | – | – | – | Activity (Eimeria tenella [8]): Active |
| COC1C=CC(=O)C(C)(c2ccc(-c3ccccc3)cc2)O1 (single isomer, unassigned; isomer 1) [listing 2 of 2 here] | – | 8 µg/mL (≈ 27.2 µM) | – | – | – | – | – | – | – | – | – | – | – | – | Activity (Eimeria tenella [9]): inactive |
| COC1OC(C)(c2ccc(-c3ccccc3)cc2)C(O)CC1N(C)C (single isomer, unassigned; isomer 1) | Active | inactive | Active | inactive | inactive | inactive | inactive | inactive | inactive | inactive | inactive | inactive | inactive | inactive | MIC [10]: inactive |
| COC1OC(C)(c2ccc(-c3ccccc3)cc2)C(=O)CC1N(C)C (single isomer, unassigned; isomer 1) | – | – | – | 6.2 µg/mL (≈ 18.3 µM) | 6.2 µg/mL (≈ 18.3 µM) | 6.2 µg/mL (≈ 18.3 µM) | 8 µg/mL (≈ 23.6 µM) | 16 µg/mL (≈ 47.1 µM) | 6.2 µg/mL (≈ 18.3 µM) | 6.2 µg/mL (≈ 18.3 µM) | 6.2 µg/mL (≈ 18.3 µM) | 6.2 µg/mL (≈ 18.3 µM) | 6.2 µg/mL (≈ 18.3 µM) | 6.2 µg/mL (≈ 18.3 µM) | MIC [1]: 6.2 µg/mL (≈ 18.3 µM) |
| COC1OC(C)(c2ccc(-c3ccccc3)cc2)C(=O)CC1N(C)C (stereo in doubt; 2a) | Active | 8 µg/mL (≈ 23.6 µM) | Active | – | – | – | – | – | – | – | – | – | – | – | – |
| CNC1CC(O)C(C)(c2ccc(-c3ccccc3)cc2)OC1OC (centres undefined) | – | inactive | – | inactive | inactive | inactive | inactive | inactive | inactive | inactive | inactive | inactive | inactive | inactive | MIC [10]: inactive; Activity (Eimeria acervulina [7]): inactive; Activity (Eimeria tenella [9]): inactive |
